# Test system: OVCAR-3
# Test: Growth inhibition of human OVCAR-3 cells assessed as cell growth at 0.01 uM incubated for 48 hrs by sulforhodamine B assay relative to control
# Format: functional
# Conditions: read-out: Activity
row,Structure (SMILES),growth at 0.01 µM [%]
1,Cc1cc(C)c(NC(=O)c2sc3nc4c(cc3c2N)CN(Cc2ccccc2)CC4)c(C)c1,104

# Test system: SR
# Test: Growth inhibition of human SR cells assessed as cell growth at 1 uM incubated for 48 hrs by sulforhodamine B assay relative to control
# Format: functional
# Conditions: read-out: Activity
row,Structure (SMILES),growth at 1 µM [%]
1,Cc1cc(C)c(NC(=O)c2sc3nc4c(cc3c2N)CN(Cc2ccccc2)CC4)c(C)c1,68

# Test system: HOP-62
# Test: Growth inhibition of human HOP-62 cells assessed as cell growth at 0.01 uM incubated for 48 hrs by sulforhodamine B assay relative to control
# Format: functional
# Conditions: read-out: Activity
row,Structure (SMILES),growth at 0.01 µM [%]
1,Cc1cc(C)c(NC(=O)c2sc3nc4c(cc3c2N)CN(Cc2ccccc2)CC4)c(C)c1,83

# Test system: SF-539
# Test: Growth inhibition of human SF-539 cells assessed as cell growth at 1 uM incubated for 48 hrs by sulforhodamine B assay relative to control
# Format: functional
# Conditions: read-out: Activity
row,Structure (SMILES),growth at 1 µM [%]
1,Cc1cc(C)c(NC(=O)c2sc3nc4c(cc3c2N)CN(Cc2ccccc2)CC4)c(C)c1,88

# Test system: MOLT-4
# Test: Growth inhibition of human MOLT-4 cells assessed as cell growth at 100 uM incubated for 48 hrs by sulforhodamine B assay relative to control
# Format: functional
# Conditions: read-out: Activity
row,Structure (SMILES),growth at 100 µM [%]
1,Cc1cc(C)c(NC(=O)c2sc3nc4c(cc3c2N)CN(Cc2ccccc2)CC4)c(C)c1,10

# Test system: Hs-578T
# Test: Growth inhibition of human Hs-578T cells assessed as cell growth at 100 uM incubated for 48 hrs by sulforhodamine B assay relative to control
# Format: functional
# Conditions: read-out: Activity
row,Structure (SMILES),growth at 100 µM [%]
1,Cc1cc(C)c(NC(=O)c2sc3nc4c(cc3c2N)CN(Cc2ccccc2)CC4)c(C)c1,-3

# Test system: HT-29
# Test: Growth inhibition of human HT-29 cells assessed as cell growth at 0.01 uM incubated for 48 hrs by sulforhodamine B assay relative to control
# Format: functional
# Conditions: read-out: Activity
row,Structure (SMILES),growth at 0.01 µM [%]
1,Cc1cc(C)c(NC(=O)c2sc3nc4c(cc3c2N)CN(Cc2ccccc2)CC4)c(C)c1,105

# Test system: SF-268
# Test: Growth inhibition of human SF-268 cells assessed as cell growth at 0.01 uM incubated for 48 hrs by sulforhodamine B assay relative to control
# Format: functional
# Conditions: read-out: Activity
row,Structure (SMILES),growth at 0.01 µM [%]
1,Cc1cc(C)c(NC(=O)c2sc3nc4c(cc3c2N)CN(Cc2ccccc2)CC4)c(C)c1,98

# Test system: U-251
# Test: Growth inhibition of human U-251 cells assessed as cell growth at 100 uM incubated for 48 hrs by sulforhodamine B assay relative to control
# Format: functional
# Conditions: read-out: Activity
row,Structure (SMILES),growth at 100 µM [%]
1,Cc1cc(C)c(NC(=O)c2sc3nc4c(cc3c2N)CN(Cc2ccccc2)CC4)c(C)c1,-43

# Test system: SF-295
# Test: Growth inhibition of human SF-295 cells assessed as cell growth at 1 uM incubated for 48 hrs by sulforhodamine B assay relative to control
# Format: functional
# Conditions: read-out: Activity
row,Structure (SMILES),growth at 1 µM [%]
1,Cc1cc(C)c(NC(=O)c2sc3nc4c(cc3c2N)CN(Cc2ccccc2)CC4)c(C)c1,66

# Test system: MOLT-4
# Test: Growth inhibition of human MOLT-4 cells assessed as cell growth at 1 uM incubated for 48 hrs by sulforhodamine B assay relative to control
# Format: functional
# Conditions: read-out: Activity
row,Structure (SMILES),growth at 1 µM [%]
1,Cc1cc(C)c(NC(=O)c2sc3nc4c(cc3c2N)CN(Cc2ccccc2)CC4)c(C)c1,96

# Test system: PC-3
# Test: Growth inhibition of human PC-3 cells incubated for 48 hrs by sulforhodamine B assay
# Format: functional
# Conditions: not given
# In short: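 NCI DTP 60-line human tumour panel. Dose-response curves were run only for ligands active in the initial 10 µM screen. GI50 (concentration giving 50% of maximal inhibition of proliferation) and TGI (concentration giving total growth inhibition) were derived from these curves.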
Structure (SMILES),GI50 [µM],TGI [µM]
Cc1cc(C)c(NC(=O)c2sc3nc4c(cc3c2N)CN(Cc2ccccc2)CC4)c(C)c1,3.13,> 100

# Same assay, conditions: read-out: LC50 (the source's name)
row,Structure (SMILES),CC50 [µM]
1,Cc1cc(C)c(NC(=O)c2sc3nc4c(cc3c2N)CN(Cc2ccccc2)CC4)c(C)c1,> 100

# Test system: MDA-MB-231
# Test: Growth inhibition of human MDA-MB-231 cells assessed as cell growth at 1 uM incubated for 48 hrs by sulforhodamine B assay relative to control
# Format: functional
# Conditions: read-out: Activity
row,Structure (SMILES),growth at 1 µM [%]
1,Cc1cc(C)c(NC(=O)c2sc3nc4c(cc3c2N)CN(Cc2ccccc2)CC4)c(C)c1,89

# Test system: Hs-578T
# Test: Growth inhibition of human Hs-578T cells assessed as cell growth at 0.1 uM incubated for 48 hrs by sulforhodamine B assay relative to control
# Format: functional
# Conditions: read-out: Activity
row,Structure (SMILES),growth at 0.1 µM [%]
1,Cc1cc(C)c(NC(=O)c2sc3nc4c(cc3c2N)CN(Cc2ccccc2)CC4)c(C)c1,91

# Test system: ACHN
# Test: Growth inhibition of human ACHN cells assessed as cell growth at 0.1 uM incubated for 48 hrs by sulforhodamine B assay relative to control
# Format: functional
# Conditions: read-out: Activity
row,Structure (SMILES),growth at 0.1 µM [%]
1,Cc1cc(C)c(NC(=O)c2sc3nc4c(cc3c2N)CN(Cc2ccccc2)CC4)c(C)c1,100

# Test system: OVCAR-4
# Test: Growth inhibition of human OVCAR-4 cells assessed as cell growth at 0.01 uM incubated for 48 hrs by sulforhodamine B assay relative to control
# Format: functional
# Conditions: read-out: Activity
row,Structure (SMILES),growth at 0.01 µM [%]
1,Cc1cc(C)c(NC(=O)c2sc3nc4c(cc3c2N)CN(Cc2ccccc2)CC4)c(C)c1,93

# Test system: TK-10
# Test: Growth inhibition of human TK-10 cells assessed as cell growth at 0.01 uM incubated for 48 hrs by sulforhodamine B assay relative to control
# Format: functional
# Conditions: read-out: Activity
row,Structure (SMILES),growth at 0.01 µM [%]
1,Cc1cc(C)c(NC(=O)c2sc3nc4c(cc3c2N)CN(Cc2ccccc2)CC4)c(C)c1,103

# Test system: NCI-H23
# Test: Growth inhibition of human NCI-H23 cells incubated for 48 hrs by sulforhodamine B assay
# Format: functional
# Conditions: not given
# In short: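 NCI60 panel at the NCI Developmental Therapeutics Program. Only compounds active in the 10 µM screen went to dose-response testing. GI50, the concentration giving 50% of maximal inhibition of proliferation, and TGI, the concentration giving total growth inhibition, were derived from the dose-response curves.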
Structure (SMILES),GI50 [µM],LC50 (50% lethal concentration) [µM],TGI [µM]
Cc1cc(C)c(NC(=O)c2sc3nc4c(cc3c2N)CN(Cc2ccccc2)CC4)c(C)c1,4.51,> 100,> 100

# Test system: NCI-H460
# Test: Growth inhibition of human NCI-H460 cells assessed as cell growth at 0.1 uM incubated for 48 hrs by sulforhodamine B assay relative to control
# Format: functional
# Conditions: read-out: Activity
row,Structure (SMILES),growth at 0.1 µM [%]
1,Cc1cc(C)c(NC(=O)c2sc3nc4c(cc3c2N)CN(Cc2ccccc2)CC4)c(C)c1,103

# Test system: CCRF-CEM
# Test: Growth inhibition of human CCRF-CEM cells assessed as cell growth at 0.1 uM incubated for 48 hrs by sulforhodamine B assay relative to control
# Format: functional
# Conditions: read-out: Activity
# In short: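 NCI Developmental Therapeutics Program NCI60 panel. Compounds that were active in the 10 µM one-dose screen went on to dose–response testing. Growth at each concentration is expressed relative to untreated control (100%). GI50 (concentration giving 50% of maximal inhibition of proliferation) and TGI (concentration giving total growth inhibition) were derived from the curves.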
row,Structure (SMILES),growth at 0.1 µM [%]
1,Cc1cc(C)c(NC(=O)c2sc3nc4c(cc3c2N)CN(Cc2ccccc2)CC4)c(C)c1,97
